Bioassay records: PubChem BioAssay, The Scripps Research Institute Molecular Screening Center
ABHD4 inh: ABHD4 inhibitors, primary screen, biochemical, fluorescence polarization, mouse; purified mABHD4, FP-Rh probe fluorescence polarization; inhibition, % at 8.92 µM; 370,000 compounds, 0.54% hits;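 active means inhibition exceeding the mean over every tested compound plus 3 SD, cut at about 30% in these data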;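 further: 0% = plate median of compound wells and 100% = S159A mutant with DMSO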
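Test system: mABHD4 protein; Read-out basis: % inhibition; Incubation: 45 min + 60 min at 25 °C; Repeats: single replicate; Technique: fluorescence polarization with parallel and perpendicular emission, 525/598 nm; Compound: 8.92 µM, single dose; Benchmarks: full inhibition S159A mutant plus DMSO, zero as sample-well median.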
TCR CD3 inh: inhibitors of human TCR-CD3 interaction, primary screen, biochemical, fluorescence, TAMRA-labeled TCR probe; inhibition, % at 9.4 µM; 360,000 compounds, 0.37% hits; in the data active means inhibition above about 19%;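 further: recombinant mutant TCR 2C K166C tagged with TAMRA read by polarization; 0% = receptor in buffer alone and 100% = receptor with positive control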
Tn7 DDE FP: inhibitors of Tn7 peptide binding to fibrin DD(E), primary screen, biochemical, fluorescence polarization, human fibrin, Tn7 probe | Fibrinogen beta chain (Homo sapiens), P02675 | FP displacement of FITC-Tn7 peptide from fibrin DD(E); 0% = median of compound wells per plate | inhibition, % at 8.3 µM | 370,000 compounds, 0.13% hits;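 active means inhibition above the mean of compounds falling within the control limits plus 3 SD of them, cut at about 14% in these data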;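 further: 0% = plate median of compound wells and 100% = 10 µM Aha-Tn7 peptide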
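assay system = human clot-derived fibrin DD(E) complex | quantity = Fibrin-DD(E) at 2 µM final | timing = 10 min preincubation, 3 h with tracer, room temperature | signal = fluorescence polarization | measure = percent inhibition | benchmarks = high control wells with 10 µM unlabelled Aha-Tn7 peptide (full inhibition) | replicates = singlicate testing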
HTRA1 inh: HTRA1 serine protease inhibitors, primary screen, biochemical, fluorescence polarization, HTS. Q92743. recombinant HTRA1, FP-rhodamine activity-based probe. inhibition, % at 5.96 µM. 340,000 compounds, 0.5% hits; in the data active means inhibition above about 36%;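 further: 0% = enzyme with DMSO and 100% = wells lacking enzyme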
Tn6 DDE FP: inhibitors of Tn6 peptide binding to fibrin DD(E), primary screen, biochemical, fluorescence polarization, human fibrin, Tn6 probe; Fibrinogen beta chain (Homo sapiens), P02675; Fibrin DD(E) TRITC-Tn6 fluorescence polarization displacement; inhibition, % at 8.3 µM; 370,000 compounds, 0.21% hits; AID 720509, 2013;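 active means inhibition above a per-campaign cutoff: mean of compounds within control limits plus 3 SD, cut at about 15% in these data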;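 further: 0% = median of all compound wells on the plate and 100% = blocking peptide control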
SIAE primary: human SIAE inhibitors, primary screen, biochemical, fluorescence polarization, FP-Rh probe, 1536-well HTS; 370,000 compounds, 0.69% hits; AID 1053197, 2014; Sialate O-acetylesterase (Homo sapiens), Q9HAT2; SIAE FP-Rh probe binding; inhibition, % at 9.66 µM;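 active means inhibition above a cutoff: mean of compounds within the control limits plus 3 SD of those, cut at about 17% in these data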;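 further: 0% = plate median of compound wells and 100% = probe without SIAE protein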
Target sequence (Q9HAT2 whole entry, looked up): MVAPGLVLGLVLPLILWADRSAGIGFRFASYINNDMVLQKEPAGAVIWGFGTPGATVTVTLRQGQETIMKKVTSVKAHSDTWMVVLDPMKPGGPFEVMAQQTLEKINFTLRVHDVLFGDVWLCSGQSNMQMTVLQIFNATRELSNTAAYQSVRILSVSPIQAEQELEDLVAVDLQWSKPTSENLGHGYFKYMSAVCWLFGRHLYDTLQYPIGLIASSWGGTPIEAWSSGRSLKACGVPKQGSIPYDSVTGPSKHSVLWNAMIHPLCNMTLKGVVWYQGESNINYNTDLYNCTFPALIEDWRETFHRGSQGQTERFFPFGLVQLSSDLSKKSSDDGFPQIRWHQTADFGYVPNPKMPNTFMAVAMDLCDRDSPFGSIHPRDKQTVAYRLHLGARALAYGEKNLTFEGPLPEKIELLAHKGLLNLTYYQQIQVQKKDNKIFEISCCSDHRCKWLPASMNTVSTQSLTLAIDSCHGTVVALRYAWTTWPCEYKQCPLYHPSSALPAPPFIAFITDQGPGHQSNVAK
SIAE inh conf: human SIAE inhibitors, retest, confirmation, biochemical, fluorescence polarization, FP-Rh probe, triplicate; shares compounds with SIAE primary; SIAE FP-Rh activity-based probe; inhibition, % at 9.66 µM; 2,300 compounds, 13% hits; AID 1117263, 2014;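 active means mean inhibition of the replicates above the hit cutoff set in the primary screen, cut at about 17% in these data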;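 further: 0% = SIAE with DMSO and probe and 100% = probe without SIAE; inhibitors lower polarization as more probe stays unbound to SIAE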
Active calls of the source: *. An excerpt weighted towards active compounds, which were near 1.8% of everything screened.

How did CC1CCN(C(=O)c2[nH]cnc2C(=O)N[C@@H](CCCCNC(=O)OC(C)(C)C)C(=O)OC(C)(C)C)CC1 do in these assays?
ABHD4 inh: -0.9; TCR CD3 inh: 4.2; Tn7 DDE FP: 9.8; HTRA1 inh: -11.9; Tn6 DDE FP: -3.2; SIAE primary: 21.6*; SIAE inh conf: -4.9

How did CCn1ncc([C@@H]2C[C@H]3CN(Cc4cccc(Cl)c4)C(=O)[C@]34CCCN24)c1C do in these assays?
ABHD4 inh: -1.4; TCR CD3 inh: -3.8; Tn7 DDE FP: 5.2; Tn6 DDE FP: -3.8; SIAE primary: -2.9

What do the screens show for `C[C@@H]1[C@@H](c2ccccc2)OC(O)([C@H](Cc2ccccc2)NC(=O)OC(C)(C)C)CN1C` (stereo partly drawn)?
ABHD4 inh: 2.7; Tn7 DDE FP: 3.1; Tn6 DDE FP: 6.8; SIAE primary: -3.5

What do the screens show for `O=C1CCCC2=C1C(c1ccc(Br)cc1)c1c([nH]c(=S)[nH]c1=O)N2` (stereo not drawn)?
ABHD4 inh: 1.2; TCR CD3 inh: 0.4; Tn7 DDE FP: -3.5; HTRA1 inh: -3.6; Tn6 DDE FP: -12.6; SIAE primary: -13.1

How did COc1ccc2[nH]c(O)c(N=NC(=O)Cc3cccs3)c2c1 do in these assays?
ABHD4 inh: 20.2; TCR CD3 inh: 12.3; Tn7 DDE FP: -8.1; HTRA1 inh: 8.7; Tn6 DDE FP: 2.2; SIAE primary: 18.3*; SIAE inh conf: 11.1

Results for COC(=O)[C@]1(Cc2ccccc2)NC=C(C(=O)c2ccccc2)[C@@H]1c1cccs1 ?
ABHD4 inh: 5.2; TCR CD3 inh: -2.1; Tn7 DDE FP: 8.7; Tn6 DDE FP: 3.5; SIAE primary: 1.5

Results for COc1ccc(-c2csc(N3CCN(c4cc(C)nc5ccccc45)CC3)n2)cc1OC ?
ABHD4 inh: 7.8; TCR CD3 inh: -4.9; Tn7 DDE FP: 7.5; HTRA1 inh: -0.7; Tn6 DDE FP: 4.5; SIAE primary: 20.4*; SIAE inh conf: 7.4

Results for CCOc1ccc(-n2cc(C(=O)NCCOC)c3cc(OC)c(OC)cc3c2=O)cc1 ?
ABHD4 inh: 2.9; TCR CD3 inh: 1.9; Tn7 DDE FP: -5.4; HTRA1 inh: 4.5; Tn6 DDE FP: -0.8; SIAE primary: 21.7*; SIAE inh conf: -5.4

What do the screens show for `Cc1c(N=Cc2cccnc2)c(=O)n(-c2ccccc2)n1C`?
ABHD4 inh: 5.2; TCR CD3 inh: -0.7; Tn7 DDE FP: -6.1; HTRA1 inh: 1.7; Tn6 DDE FP: -0.5; SIAE primary: 21.1*; SIAE inh conf: 2.9

How did COc1ccc(CCNC(=O)CNCC(c2ccccc2)N(C)C)cc1OC (stereo not drawn) do in these assays?
ABHD4 inh: 14.4; TCR CD3 inh: -1.9; Tn7 DDE FP: -5.1; HTRA1 inh: 10.4; Tn6 DDE FP: 0.9; SIAE primary: 18.8*; SIAE inh conf: 0.9

Results for CC(C)=CCC[C@@]1(C(=O)O)[C@@H]2C/C=C(\C)CC/C=C(\C)CC[C@H]1[C@]1(CC2)CO1 ?
ABHD4 inh: -12.2; Tn7 DDE FP: -4.4; Tn6 DDE FP: 0.9; SIAE primary: 1.1

Results for O=C(C=Cc1ccccc1)c1cc(Br)ccc1O ?
ABHD4 inh: -6.7; TCR CD3 inh: -4.0; Tn7 DDE FP: -3.9; HTRA1 inh: -16.4; Tn6 DDE FP: 0.8; SIAE primary: -3.6

Results for C=CCOc1ccc(/C=N/NC(=O)c2cc3c(OC)cc(OC)cc3[nH]2)cc1 ?
ABHD4 inh: -5.5; TCR CD3 inh: 0.7; Tn7 DDE FP: 3.3; HTRA1 inh: 20.9; Tn6 DDE FP: -7.8; SIAE primary: 27.4*; SIAE inh conf: -18.5

How did c1ccc(COCCc2cn(Cc3ccccc3)c3ccccc23)cc1 do in these assays?
ABHD4 inh: -3.9; TCR CD3 inh: -3.8; Tn7 DDE FP: -0.7; Tn6 DDE FP: -8.3; SIAE primary: -0.5

What do the screens show for `CC(Sc1nc(-c2ccccc2)c(-c2ccccc2)[nH]1)C(=O)NCC1CCCO1` (stereo not drawn)?
ABHD4 inh: 4.4; TCR CD3 inh: -1.0; Tn7 DDE FP: -4.3; HTRA1 inh: -5.7; Tn6 DDE FP: 0.4; SIAE primary: 20.5*; SIAE inh conf: -1.7

What do the screens show for `CC(C)N1CCC(C)(C(=O)Nc2ccc(-n3cccc3)cc2)C1` (stereo not drawn)?
ABHD4 inh: 1.4; TCR CD3 inh: -6.9; Tn7 DDE FP: -4.9; Tn6 DDE FP: 3.7; SIAE primary: 17.3*; SIAE inh conf: -4.4

What do the screens show for `CCn1c(-c2ccccc2)csc1=Nc1ccc(O)cc1`?
ABHD4 inh: -0.9; TCR CD3 inh: -8.5; Tn7 DDE FP: 0.1; HTRA1 inh: 10.8; Tn6 DDE FP: 4.6; SIAE primary: 25.3*; SIAE inh conf: 3.9

How did COC(=O)[C@]12C[C@H](CC(=O)N3CCN(C(=O)C4CC4)CC3)C(=O)N(Cc3ccc4c(c3)OCO4)C1=C[C@H](C(C)C)O[C@@H]2C1CC1 do in these assays?
ABHD4 inh: 5.3; Tn7 DDE FP: 1.0; Tn6 DDE FP: -0.2; SIAE primary: -0.1

What do the screens show for `COCCCNC(=O)/C(C#N)=C/c1ccc(F)cc1`?
ABHD4 inh: -0.8; TCR CD3 inh: 6.2; Tn7 DDE FP: -5.6; HTRA1 inh: 1.7; Tn6 DDE FP: -5.4; SIAE primary: 32.8*; SIAE inh conf: 0.3

What do the screens show for `Cc1cc(C)cc(NC(=S)NCc2ccc3[nH]c4c(c3c2)CCCC4)c1`?
ABHD4 inh: 3.0; TCR CD3 inh: -9.2; Tn7 DDE FP: -2.6; HTRA1 inh: 2.8; Tn6 DDE FP: 3.4; SIAE primary: 17.2*; SIAE inh conf: 2.2

Results for COc1ccc(NC(=O)N(C)C[C@H]2Oc3c(NC(=O)c4ccncc4)cccc3C(=O)N([C@H](C)CO)C[C@@H]2C)cc1 ?
ABHD4 inh: -0.1; TCR CD3 inh: 2.4; Tn7 DDE FP: -3.0; HTRA1 inh: 3.4; Tn6 DDE FP: -4.2; SIAE primary: 22.9*; SIAE inh conf: 2.4

How did CCOC(=O)c1sc(Nc2nc3cc4c(cc3s2)OCO4)cc1C do in these assays?
ABHD4 inh: 0.2; TCR CD3 inh: -9.8; Tn7 DDE FP: 0.1; HTRA1 inh: 7.8; Tn6 DDE FP: 1.2; SIAE primary: 19.0*; SIAE inh conf: 6.8

What do the screens show for `COc1ccc(-c2nnc(SCC(=O)NN=Cc3c(O)ccc4ccccc34)n2-c2ccc(OC)cc2)cc1`?
ABHD4 inh: 6.6; Tn7 DDE FP: 4.4; Tn6 DDE FP: -8.1; SIAE primary: 13.3

Results for CC(=O)CC[C@@H]1CC[C@]2(CCCN(S(=O)(=O)c3ccccc3)C2)O1 ?
ABHD4 inh: 0.5; Tn7 DDE FP: -3.9; Tn6 DDE FP: -0.9; SIAE primary: -2.4
